{
  "source": "ChEMBL document CHEMBL1212886",
  "about": "“New N-(phenoxydecyl)phthalimide derivatives displaying potent inhibition activity towards alpha-glucosidase” (Bioorg Med Chem, 2010)",
  "key": {"[1]": {"experiment": "Inhibition of Saccharomyces cerevisiae alpha-glucosidase after 10 mins", "procedure,_shortened": "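Yeast α-glucosidase, 25 mU/mL final, in 10 mM phosphate buffer pH 7.28, preincubated with test compound (DMSO) 5 min at 37 °C. p-NPG substrate 80 μM final; stopped after 10 min with 0.5 M Na2CO3; 4-nitrophenol read at 400 nm against DMSO control. Eight concentrations; triplicate, at least two runs; IC50 taken graphically from percent activity vs log concentration.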"}, "Prunus dulcis": {"system": "Prunus dulcis", "experiment": "Inhibition of almond beta-glucosidase at 25 uM after 10 mins", "procedure,_shortened": "(§1)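 Enzyme 12.5 mU per sample in buffer: β-glucosidase, 50 mM sodium citrate pH 5.0; α-mannosidase, 10 mM sodium acetate pH 4.5; α-galactosidase, 50 mM potassium phosphate pH 6.5. Compound in DMSO at 25 µM, preincubated 5 min at 37 °C; substrate added at 80 μM final; stopped after 10 min with 1 M Na2CO3. Absorbance compared with DMSO control; triplicate.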"}, "SH-SY5Y": {"system": "SH-SY5Y", "experiment": "Cytotoxicity against human SH-SY5Y cells after 2 hrs by MTT assay", "type": "functional, cell-based", "procedure,_shortened": "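SH-SY5Y neuroblastoma cells exposed to compound at 5 μM and at a second concentration for 2 h. MTT (5 mg/mL in DMEM + 10% FBS) then added, 4 h at 37 °C. Supernatant removed, formazan dissolved in DMSO, absorbance read at 540 nm. Sextuplicate, repeated twice.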"}, "Canavalia ensiformis": {"system": "Canavalia ensiformis", "experiment": "Inhibition of Canavalia ensiformis alpha-mannosidase at 25 uM after 10 mins", "procedure,_shortened": "as §1"}, "[2]": {"target": "Alpha-galactosidase (Coffea arabica) (UniProt Q42656)", "sequence (Q42656 16-378 limits assumed)": "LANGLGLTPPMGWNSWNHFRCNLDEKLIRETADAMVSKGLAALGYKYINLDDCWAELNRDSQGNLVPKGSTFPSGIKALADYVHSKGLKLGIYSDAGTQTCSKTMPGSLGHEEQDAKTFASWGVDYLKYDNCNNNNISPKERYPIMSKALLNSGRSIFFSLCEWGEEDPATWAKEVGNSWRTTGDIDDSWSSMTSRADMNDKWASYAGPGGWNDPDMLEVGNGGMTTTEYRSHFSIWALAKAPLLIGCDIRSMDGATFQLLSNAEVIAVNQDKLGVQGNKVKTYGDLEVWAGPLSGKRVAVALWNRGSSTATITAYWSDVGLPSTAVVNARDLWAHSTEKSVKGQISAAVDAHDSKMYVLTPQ", "experiment": "Inhibition of green coffee bean alpha-galactosidase at 25 uM after 10 mins", "procedure,_shortened": "as §1"}},
  "note": "The source made the active and inactive calls. No cut-off for these calls is given here.",
  "data": [
    {"smiles": "O=C1c2ccccc2C(=O)N1CCCCCCCCCCOc1cccc([N+](=O)[O-])c1", "values": [
      {"measurement": "IC50", "setting": "[1]", "result": 1080, "unit": "nM"}
    ]},
    {"smiles": "O=C1c2ccccc2C(=O)N1CCCCOc1ccccc1", "values": [
      {"measurement": "IC50", "setting": "[1]", "result": 33000, "unit": "nM"}
    ]},
    {"smiles": "Cc1cc(Cl)ccc1OCCN1C(=O)c2ccccc2C1=O", "values": [
      {"measurement": "IC50", "setting": "[1]", "result": 14800, "unit": "nM"}
    ]},
    {"smiles": "Cc1ccc(OCCCCCCCCCCN2C(=O)c3ccccc3C2=O)cc1", "values": [
      {"measurement": "IC50", "setting": "[1]", "result": 2100, "unit": "nM"}
    ]},
    {"smiles": "O=C1c2ccccc2C(=O)N1CCCCCCCCCCOc1ccc(C(F)(F)F)cc1", "values": [
      {"measurement": "IC50", "setting": "[1]", "result": 830, "unit": "nM"}
    ]},
    {"smiles": "O=C1c2ccccc2C(=O)N1CCCCCCCCCCOc1ccc(Cl)cc1Cl", "values": [
      {"measurement": "IC50", "setting": "[1]", "result": 1190, "unit": "nM"}
    ]},
    {"smiles": "O=C1c2ccccc2C(=O)N1CCCCCCCCCOc1ccccc1", "values": [
      {"measurement": "IC50", "setting": "[1]", "result": 3040, "unit": "nM"}
    ]},
    {"smiles": "O=C1c2ccccc2C(=O)N1CCCOc1ccc(Cl)c(Cl)c1", "values": [
      {"measurement": "IC50", "setting": "[1]", "result": 7550, "unit": "nM"}
    ]},
    {"smiles": "O=C1c2ccccc2C(=O)N1CCCCCCCCCCOc1ccc(C(F)(F)F)cc1[N+](=O)[O-]", "values": [
      {"measurement": "IC50", "setting": "[1]", "result": 1310, "unit": "nM"}
    ]},
    {"smiles": "O=C1c2ccccc2C(=O)N1CCCCCCCCCCOc1ccc([N+](=O)[O-])cc1", "values": [
      {"measurement": "IC50", "setting": "[1]", "result": 860, "unit": "nM"}
    ]},
    {"smiles": "O=C1c2ccccc2C(=O)N1CCOc1ccccc1", "values": [
      {"measurement": "IC50", "setting": "[1]", "result": 296000, "unit": "nM"}
    ]},
    {"smiles": "Cc1cc(Cl)cc(C)c1OCCN1C(=O)c2ccccc2C1=O", "values": [
      {"measurement": "IC50", "setting": "[1]", "result": 13000, "unit": "nM"}
    ]},
    {"smiles": "O=C1c2ccccc2C(=O)N1CCCCCCOc1ccccc1", "values": [
      {"measurement": "IC50", "setting": "[1]", "result": 10300, "unit": "nM"}
    ]},
    {"smiles": "O=C1c2ccccc2C(=O)N1CCCCCCCCCCOc1ccc(Cl)cc1[N+](=O)[O-]", "values": [
      {"measurement": "inhibition", "setting": "Prunus dulcis", "result": "inactive"},
      {"measurement": "inhibition", "setting": "SH-SY5Y", "result": "inactive"},
      {"measurement": "inhibition", "setting": "Canavalia ensiformis", "result": "inactive"},
      {"measurement": "inhibition", "setting": "[2]", "result": "inactive"},
      {"measurement": "IC50", "setting": "[1]", "result": 475, "unit": "nM"}
    ]},
    {"smiles": "O=C1c2ccccc2C(=O)N1CCOc1ccc(Cl)cc1", "values": [
      {"measurement": "IC50", "setting": "[1]", "result": 94000, "unit": "nM"}
    ]},
    {"smiles": "Cc1cc(Cl)ccc1OCCCN1C(=O)c2ccccc2C1=O", "values": [
      {"measurement": "IC50", "setting": "[1]", "result": 8900, "unit": "nM"}
    ]},
    {"smiles": "O=C1c2ccccc2C(=O)N1CCCCCCCCCCOc1ccc([N+](=O)[O-])cc1[N+](=O)[O-]", "values": [
      {"measurement": "IC50", "setting": "[1]", "result": 970, "unit": "nM"}
    ]},
    {"smiles": "Cc1cc(Cl)cc(C)c1OCCCCCCCCCCN1C(=O)c2ccccc2C1=O", "values": [
      {"measurement": "IC50", "setting": "[1]", "result": 1340, "unit": "nM"}
    ]},
    {"smiles": "O=C1c2ccccc2C(=O)N1CCCOc1ccccc1", "values": [
      {"measurement": "IC50", "setting": "[1]", "result": 240000, "unit": "nM"}
    ]},
    {"smiles": "O=C1c2ccccc2C(=O)N1CCCCCCCCCCOc1c(Cl)cc(Cl)cc1[N+](=O)[O-]", "values": [
      {"measurement": "inhibition", "setting": "Prunus dulcis", "result": "inactive"},
      {"measurement": "inhibition", "setting": "SH-SY5Y", "result": "inactive"},
      {"measurement": "inhibition", "setting": "Canavalia ensiformis", "result": "inactive"},
      {"measurement": "inhibition", "setting": "[2]", "result": "inactive"},
      {"measurement": "IC50", "setting": "[1]", "result": 750, "unit": "nM"}
    ]},
    {"smiles": "Cc1cccc(C)c1OCCCCCCCCCCN1C(=O)c2ccccc2C1=O", "values": [
      {"measurement": "IC50", "setting": "[1]", "result": 3250, "unit": "nM"}
    ]},
    {"smiles": "O=C1c2ccccc2C(=O)N1CCCOc1ccc(Cl)cc1", "values": [
      {"measurement": "IC50", "setting": "[1]", "result": 59000, "unit": "nM"}
    ]},
    {"smiles": "Cc1ccc(Cl)cc1OCCCCCCCCCCN1C(=O)c2ccccc2C1=O", "values": [
      {"measurement": "IC50", "setting": "[1]", "result": 910, "unit": "nM"}
    ]},
    {"smiles": "Cc1cc([N+](=O)[O-])cc(C)c1OCCCCCCCCCCN1C(=O)c2ccccc2C1=O", "values": [
      {"measurement": "IC50", "setting": "[1]", "result": 1320, "unit": "nM"}
    ]},
    {"smiles": "Cc1cc([N+](=O)[O-])c(Cl)cc1OCCCCCCCCCCN1C(=O)c2ccccc2C1=O", "values": [
      {"measurement": "inhibition", "setting": "Prunus dulcis", "result": "inactive"},
      {"measurement": "inhibition", "setting": "SH-SY5Y", "result": "inactive"},
      {"measurement": "inhibition", "setting": "Canavalia ensiformis", "result": "inactive"},
      {"measurement": "inhibition", "setting": "[2]", "result": "inactive"},
      {"measurement": "IC50", "setting": "[1]", "result": 650, "unit": "nM"}
    ]},
    {"smiles": "O=C1c2ccccc2C(=O)N1CCCCCCCCCCOc1ccc(Cl)cc1", "values": [
      {"measurement": "IC50", "setting": "[1]", "result": 1200, "unit": "nM"}
    ]},
    {"smiles": "O=C1c2ccccc2C(=O)N1CCCCCCCCCCOc1ccc(Cl)c(Cl)c1", "values": [
      {"measurement": "IC50", "setting": "[1]", "result": 1000, "unit": "nM"}
    ]},
    {"smiles": "O=C1c2ccccc2C(=O)N1CCCCCCCCCCOc1ccc([N+](=O)[O-])c(C(F)(F)F)c1", "values": [
      {"measurement": "IC50", "setting": "[1]", "result": 830, "unit": "nM"}
    ]},
    {"smiles": "O=C1c2ccccc2C(=O)N1CCCCCCCCOc1ccccc1", "values": [
      {"measurement": "IC50", "setting": "[1]", "result": 6500, "unit": "nM"}
    ]},
    {"smiles": "O=C1c2ccccc2C(=O)N1CCCCCCCCCCOc1ccccc1[N+](=O)[O-]", "values": [
      {"measurement": "IC50", "setting": "[1]", "result": 1780, "unit": "nM"}
    ]},
    {"smiles": "O=C1c2ccccc2C(=O)N1CCCCCOc1ccccc1", "values": [
      {"measurement": "IC50", "setting": "[1]", "result": 20200, "unit": "nM"}
    ]},
    {"smiles": "Cc1cc(Cl)c([N+](=O)[O-])c(C)c1OCCCCCCCCCCN1C(=O)c2ccccc2C1=O", "values": [
      {"measurement": "IC50", "setting": "[1]", "result": 3600, "unit": "nM"}
    ]},
    {"smiles": "O=C1c2ccccc2C(=O)N1CCCOc1cccc(Cl)c1Cl", "values": [
      {"measurement": "IC50", "setting": "[1]", "result": 15000, "unit": "nM"}
    ]},
    {"smiles": "OC[C@H]1NC[C@H](O)[C@@H](O)[C@@H]1O", "note": "[DUVOGLUSTAT]", "values": [
      {"measurement": "IC50", "setting": "[1]", "result": 52000, "unit": "nM"}
    ]},
    {"smiles": "Cc1cc(Cl)cc(C)c1OCCCN1C(=O)c2ccccc2C1=O", "values": [
      {"measurement": "IC50", "setting": "[1]", "result": 9500, "unit": "nM"}
    ]},
    {"smiles": "O=C1c2ccccc2C(=O)N1CCCCCCCCCCOc1cc(Cl)c(Cl)cc1[N+](=O)[O-]", "values": [
      {"measurement": "inhibition", "setting": "Prunus dulcis", "result": "inactive"},
      {"measurement": "inhibition", "setting": "SH-SY5Y", "result": "inactive"},
      {"measurement": "inhibition", "setting": "Canavalia ensiformis", "result": "inactive"},
      {"measurement": "inhibition", "setting": "[2]", "result": "inactive"},
      {"measurement": "IC50", "setting": "[1]", "result": 520, "unit": "nM"}
    ]},
    {"smiles": "O=C1c2ccccc2C(=O)N1CCCCCCCCCCOc1ccccc1", "values": [
      {"measurement": "IC50", "setting": "[1]", "result": 2500, "unit": "nM"}
    ]},
    {"smiles": "O=C1c2ccccc2C(=O)N1CCCCCCCCCCOc1cccc(Cl)c1", "values": [
      {"measurement": "IC50", "setting": "[1]", "result": 1090, "unit": "nM"}
    ]}
  ]
}
